Measurements taken from ChEMBL document CHEMBL2034923, “3-aminopiperidine-based peptide analogues as the first selective noncovalent inhibitors of the bacterial cysteine protease IdeS” (J Med Chem, 2012).
pKi: −log10 of the molar value. Activity calls are given as the source filed them. No cut-off for these calls is given here. Where a SMILES comes first, the peptide text is derived from it.

Columns and labels:
Streptococcus pyogenes [1] = test: Inhibition of Streptococcus pyogenes His-tagged IdeS expressed in Escherichia coli BL21 using IgG1 as substrate at 30 mM incubated for 15 mins prior to substrate addition measured after 20 mins
In short: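 IdeS with tag removed (TEV cleavage, Ni2+ and size-exclusion repurification), stored in PBS. Enzyme preincubated 15 min at room temp with analogue (30 mM stock in 50% DMSO/phosphate pH 7.4) before adding human IgG1. Final IdeS 0.8 μM, analogue at 4.8×10^3 molar excess. 20 min at 37 °C, stopped with iodoacetamide. Triplicates, PBS-for-IdeS controls. Read by SPR as fraction of active IdeS from an IdeS standard curve.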

[2] = target: T1, Streptopain (Streptococcus pyogenes) (UniProt P0C0J0); test: Inhibition of Streptococcus pyogenes 5448 SpeB using n-bezoyl-proline-phenylalanine-arginine-p-nitroanilide hydrochloride as substrate at 30 mM incubated for 15 mins prior to substrate addition measured after 30 mins by colorimetry
T1 sequence (whole entry): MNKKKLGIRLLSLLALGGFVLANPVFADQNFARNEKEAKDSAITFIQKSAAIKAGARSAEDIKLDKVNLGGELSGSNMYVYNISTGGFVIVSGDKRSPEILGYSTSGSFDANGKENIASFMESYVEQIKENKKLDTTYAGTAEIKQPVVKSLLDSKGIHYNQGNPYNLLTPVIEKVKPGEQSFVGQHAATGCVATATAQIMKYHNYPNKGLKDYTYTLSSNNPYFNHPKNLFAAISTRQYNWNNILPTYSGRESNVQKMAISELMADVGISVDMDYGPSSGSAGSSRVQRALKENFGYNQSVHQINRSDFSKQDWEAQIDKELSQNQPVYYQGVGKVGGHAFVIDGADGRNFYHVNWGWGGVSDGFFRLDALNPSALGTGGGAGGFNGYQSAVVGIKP
In short: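 SpeB purified from S. pyogenes 5448 culture supernatant (ammonium sulfate precipitation, ion exchange), activated with 2 mM DTT 30 min at 37 °C. Activated enzyme preincubated 15 min at room temperature with analogue (30 mM stock in 50% DMSO/phosphate pH 7.4; 4.8×10^3 molar excess over 0.28 μM final SpeB). Then 1 mM BPFA substrate in 0.1 M phosphate pH 6 added; OD405 change recorded. Activity expressed relative to uninhibited enzyme.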

Papain (Carica papaya) = target: T2, Papain (Carica papaya) (UniProt P00784); test: Inhibition of papaya papain using Nalpa-benzoyl-DL-arginine 4-nitroanilide hydrochloride as substrate at 30 mM incubated for 10 mins prior to substrate addition measured after 2 hrs by colorimetry
T2 sequence (whole entry): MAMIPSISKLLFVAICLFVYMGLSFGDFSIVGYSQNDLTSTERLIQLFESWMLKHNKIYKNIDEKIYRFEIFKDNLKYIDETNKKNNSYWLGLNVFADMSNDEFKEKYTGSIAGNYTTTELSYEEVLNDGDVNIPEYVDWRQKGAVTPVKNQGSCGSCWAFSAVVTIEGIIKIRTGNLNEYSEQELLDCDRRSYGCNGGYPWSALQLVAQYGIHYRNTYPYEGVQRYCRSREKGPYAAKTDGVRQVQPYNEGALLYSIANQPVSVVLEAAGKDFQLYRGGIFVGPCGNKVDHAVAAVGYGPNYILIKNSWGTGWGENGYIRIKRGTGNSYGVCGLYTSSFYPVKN
In short: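 Papain in pH 6.2 phosphate buffer with 1.23 mM EDTA and 1.23 mM DTT, preincubated 10 min at room temp with compound (30 mM stock in 50% DMSO/phosphate pH 6.2). Final papain 0.9 μM, compound at 4.8×10^3 molar excess. Substrate added from 100 mM DMSO stock, 2 h at 37 °C, stopped with acetic acid, Abs405 read. Duplicates on two occasions. Activity relative to no-inhibitor control.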

Streptococcus pyogenes [3] = test: Inhibition of Streptococcus pyogenes His-tagged IdeS expressed in Escherichia coli BL21 using IgG1 as substrate at 30 mM incubated for 15 mins prior to substrate addition measured after 20 mins by SDS-PAGE analysis
In short: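 Tag-free IdeS (TEV-cleaved, repurified) preincubated 15 min at room temp with peptide or analogue (30 mM stock in 50% DMSO/phosphate pH 7.4), then IgG1 substrate added. Final IdeS 0.8 μM with 4.8×10^3 molar excess of compound. 20 min at 37 °C, quenched with iodoacetamide, IgG cleavage products detected by SDS-PAGE. Triplicates plus enzyme-free controls.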

[4] = Inhibition of Streptococcus pyogenes His-tagged IdeS expressed in Escherichia coli BL21 using IgG1 as substrate by SDS-PAGE analysis
In short: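 Ki by competitive-inhibition fit of initial velocities. 2 μM IdeS with repurified polyclonal IgG at 150, 100, 50, 20 or 10 μM, inhibitor at 5, 2, 0.5 mM or 5, 2.5, 1 mM. Initial cleavage read by non-reducing SDS-PAGE densitometry of IgG, single-cleaved IgG, F(ab')2 and 1/2Fc bands, weighted by mass.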

[5] = Selectivity ratio of Ki for Streptococcus pyogenes IdeS to Ki for papaya papain

Row | Compound | inhibition (Streptococcus pyogenes [1]) | inhibition [2] | inhibition (Papain (Carica papaya)) | inhibition (Streptococcus pyogenes [3]) | pKi [4] | Ratio Ki [5]
1 | CCN(CC(N)=O)[C@@H]1CCCN(C(=O)[C@H](CC(C)C)NC(=O)[C@@H](N)CC(C)C)C1 | Active | Active |  |  |  | 
2 | CC(C)C[C@H](N)C(=O)N1CCC[C@H](NCC(N)=O)C1 | Active | inactive | inactive |  |  | 
3 | CC(C)[C@H](NC(=O)[C@H](CO)NC(=O)[C@@H]1CCCN1C(=O)CN)C(=O)O (H-GPSV-OH) |  |  |  | inactive |  | 
4 | NC(=O)[C@@H]1CCCN1C(=O)CN[C@H]1CCCNC1 | Active |  |  |  |  | 
5 | H-LLGGPS-OH |  |  |  | inactive |  | 
6 | NC(=O)CN[C@@H]1CCCNC1 | Active | inactive | inactive |  |  | 
7 | CC(C)C[C@H](N)C(=O)NCC(=O)NCC(=O)N1CCC[C@H]1C(=O)O (H-LGGP-OH) | Active |  |  | inactive |  | 
8 | H-PELLGGPS-OH |  |  |  | inactive |  | 
9 | NCC(=O)N1CCC[C@@H](N2CCC[C@H]2C(N)=O)C1 | Active |  |  |  |  | 
10 | CC(C)C[C@H](NC(=O)[C@@H](N)CC(C)C)C(=O)N1CCC[C@@H](NCC(N)=O)C1 | Active | inactive |  |  |  | 
11 | CC(C)C[C@H](N)C(=O)NCC(=O)N1CCC[C@@H](N2CCC[C@H]2C(N)=O)C1 | Active | Active | Active |  |  | 
12 | NCC(=O)N1CCC[C@H](N2CCC[C@H]2C(N)=O)C1 | Active |  |  |  |  | 
13 | H-ELLGG-OH |  |  |  | inactive |  | 
14 | CC(C)C[C@H](NC(=O)[C@@H](N)CC(C)C)C(=O)N1CCC[C@H](NCC(N)=O)C1 | Active | inactive |  |  |  | 
15 | CC(C)C[C@H](N)C(=O)N1CCC[C@H](NCC(=O)N2CCC[C@H]2C(N)=O)C1 | Active | inactive | Active |  |  | 
16 | CC(C)C[C@H](N)C(=O)NCC(=O)N1CCC[C@H](N2CCC[C@H]2C(N)=O)C1 | Active | Active |  |  |  | 
17 | NCC(=O)NCC(=O)N1CCC[C@H]1C(=O)N[C@@H](CO)C(=O)O (H-GGPS-OH) |  |  |  | inactive |  | 
18 | CCN(CC(N)=O)[C@H]1CCCN(C(=O)[C@H](CC(C)C)NC(=O)[C@@H](N)CC(C)C)C1 | Active | Active |  |  |  | 
19 | CC(C)C[C@H](N)C(=O)N1CCC[C@@H](NCC(=O)N2CCC[C@H]2C(N)=O)C1 | Active | inactive |  |  |  | 
20 | NCC(=O)NCC(=O)O (H-Gly-Gly-OH) | Active |  |  | inactive |  | 
21 | NC(=O)CN[C@H]1CCCNC1 | Active | inactive | inactive |  | 2.17 | 16
22 | NC(=O)[C@@H]1CCCN1C(=O)CN[C@@H]1CCCNC1 | Active |  | Active |  |  | 
23 | CC(C)C[C@H](N)C(=O)N1CCC[C@@H](NCC(N)=O)C1 | Active | inactive | inactive |  | 2.24 | 16
24 | CC(C)C[C@H](NC(=O)[C@@H](N)CC(C)C)C(=O)NCC(=O)NCC(=O)O (H-LLGG-OH) | Active | Active |  | inactive |  | 
